By IC50 is commonly meant the concentration that gives 50% inhibition. High values mean weaker potency in that assay, low ones greater potency in that assay. A word on the CC50: it is the concentration giving 50% cytotoxicity. Higher therefore signals better tolerance by the cells. As a reminder, the EC50 is the concentration needed to bring the measured effect to its halfway point.

Activity calls are given as the source filed them. No cut-off for these calls is given here.

One data set concerns Plasmodium falciparum. The experiment in a line: Antimalarial activity against Plasmodium falciparum Dd2 […] cells after 72 hrs by [3H]hypoxanthine incorporation assay. It is filed as functional, organism-based. A digest of the protocol:
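Synchronized (sorbitol) blood-stage P. falciparum Dd2 cultures exposed to a range of compound concentrations for 72 h; growth read by [³H]-hypoxanthine incorporation, percent inhibition used to derive IC₅₀. At least three independent repeats, mean ± SEM.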

A short description of data set [1]: Cytotoxicity against human HeLa cells after 72 hrs by methylene blue staining. Format: cell-based. A digest of the protocol:
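HeLa cells in RPMI 1640 with 10% heat-inactivated FBS and gentamicin; ~10,000 cells/well preincubated 48 h, then exposed to compound (DMSO stock 10 mg/mL diluted 1:200) for 72 h at 37 °C, 5% CO₂. Glutaraldehyde fixation, 0.05% methylene blue staining, elution with 0.33 M HCl, OD 660 nm.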

Data set [2] can be described thus: Selectivity index, ratio of CC50 for human HeLa cells to IC50 for Plasmodium falciparum Dd2 […] cells. Format: functional. The procedure, abridged: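 Selectivity index computed as HeLa CC₅₀ (72 h methylene blue assay) divided by P. falciparum Dd2 IC₅₀ (72 h [³H]-hypoxanthine assay).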
For data set [3], the system named is Trypanosoma brucei brucei. Description: Antitrypanosomal activity against Trypanosoma brucei brucei TC221 after 48 hrs by alamar blue assay. Format: functional, organism-based. The following applies: TC221, 48 h. The procedure, abridged:
(§1)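 T. b. brucei TC 221 trypomastigotes grown in Baltz medium; 10⁴ parasites/mL exposed to graded compound concentrations (DMSO or 0.1 M NaOH solutions) at 37 °C, 5% CO₂. Alamar Blue absorbance at 550 nm (reference 630 nm) read at 48 h and 72 h. Parasite-only and compound-only controls; ED₅₀ by linear interpolation of three measurements.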
(In general: Resazurin is reduced to fluorescent resorufin, in cell work by metabolically active cells.)

The target in data set [4] is ATP-dependent translocase ABCB1 (Homo sapiens, UniProt P08183). The experiment in a line: Inhibition of ABCB1 overexpressed in human CCRF-CEM/VCR1000 cell assessed as inhibition of daunomycin efflux after 30 mins by FACS analysis. In general terms: In flow cytometry, cells or beads pass a laser one at a time.
Data set [5] addresses T1, Multidrug resistance protein Pgh1 (Plasmodium falciparum) (UniProt Q9NG76).
T1 sequence (whole entry): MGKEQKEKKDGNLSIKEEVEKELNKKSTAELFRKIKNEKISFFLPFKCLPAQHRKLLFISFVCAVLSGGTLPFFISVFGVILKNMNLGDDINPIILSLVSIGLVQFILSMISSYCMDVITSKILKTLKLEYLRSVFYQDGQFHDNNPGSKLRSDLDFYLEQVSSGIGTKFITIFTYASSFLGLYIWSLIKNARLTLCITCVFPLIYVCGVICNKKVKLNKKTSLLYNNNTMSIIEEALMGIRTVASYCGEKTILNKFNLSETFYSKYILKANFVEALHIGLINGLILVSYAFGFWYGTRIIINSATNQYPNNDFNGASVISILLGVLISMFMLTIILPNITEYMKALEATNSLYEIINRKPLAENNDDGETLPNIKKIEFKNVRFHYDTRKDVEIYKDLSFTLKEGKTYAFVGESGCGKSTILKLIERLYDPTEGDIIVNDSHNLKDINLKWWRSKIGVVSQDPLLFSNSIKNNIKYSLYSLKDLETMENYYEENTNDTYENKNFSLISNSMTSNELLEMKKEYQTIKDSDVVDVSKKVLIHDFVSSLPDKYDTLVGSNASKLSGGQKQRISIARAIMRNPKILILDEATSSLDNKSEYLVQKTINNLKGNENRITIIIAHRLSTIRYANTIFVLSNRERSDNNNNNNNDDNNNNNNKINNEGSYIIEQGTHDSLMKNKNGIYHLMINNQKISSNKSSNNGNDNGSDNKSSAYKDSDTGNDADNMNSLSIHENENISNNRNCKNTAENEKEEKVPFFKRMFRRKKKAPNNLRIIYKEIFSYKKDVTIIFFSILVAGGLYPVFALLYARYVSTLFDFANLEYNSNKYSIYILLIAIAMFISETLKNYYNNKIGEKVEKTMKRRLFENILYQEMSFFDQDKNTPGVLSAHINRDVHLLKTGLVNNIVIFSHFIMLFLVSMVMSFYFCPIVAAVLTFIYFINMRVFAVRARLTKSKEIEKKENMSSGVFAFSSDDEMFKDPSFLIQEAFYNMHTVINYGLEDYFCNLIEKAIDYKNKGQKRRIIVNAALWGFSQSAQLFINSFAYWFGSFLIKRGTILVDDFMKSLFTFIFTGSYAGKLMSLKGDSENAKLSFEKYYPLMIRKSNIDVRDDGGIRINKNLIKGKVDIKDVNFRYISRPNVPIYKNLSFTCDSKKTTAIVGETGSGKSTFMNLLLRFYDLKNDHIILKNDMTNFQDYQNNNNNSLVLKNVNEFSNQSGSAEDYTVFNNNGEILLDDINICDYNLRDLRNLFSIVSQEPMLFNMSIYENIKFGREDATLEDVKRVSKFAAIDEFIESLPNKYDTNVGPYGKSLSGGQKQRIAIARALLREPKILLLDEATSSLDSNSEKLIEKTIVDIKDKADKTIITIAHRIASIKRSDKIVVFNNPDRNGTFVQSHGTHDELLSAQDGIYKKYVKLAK
Description: Inhibition of Plasmodium PGH1-mediated fluorochrome accumulation into parasite digestive vacuole at […] concentration.

The test system of data set [6] is Trypanosoma brucei brucei. Description: Antitrypanosomal activity against Trypanosoma brucei brucei TC221 after 72 hrs by alamar blue assay. It is filed as functional, organism-based. The following applies: TC221, 72 h. The procedure, abridged: as §1

Regarding `CN1CCN(C(C(=O)Nc2ccc(NS(C)(=O)=O)cc2C(=O)c2ccccc2)c2ccccc2)CC1` (racemic), the IC50 worked out at 10.6 µM with Plasmodium falciparum, 5.58 µM in data set [3] and 5.84 µM in data set [6]. In addition, it took 99 µM to reach half-maximal cytotoxicity in data set [1] (CC50 at 72 h). Also, in data set [2], the “Ratio CC50/IC50” value came out at 9. Moreover, the EC50 in data set [4] came out at 15.5 µM. Further, the inhibition entry in data set [5] is “inactive”.

The values above are taken from ChEMBL document CHEMBL1152663, “Antimalarial and antitrypanosomal activity of a series of amide and sulfonamide derivatives of a 2,5-diaminobenzophenone” (Bioorg Med Chem, 2009).
